Measured values reported in ChEMBL document CHEMBL5058577, “EUbOPEN Chemogenomics Library 2 (Multiplex)” (2022).

Tested on: Fibroblast
Assay: Multiplex assay against human fibroblast
Assay type: toxicity, cell-based
Outline: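 Live cells carried four stains from seeding: Hoechst33342, BioTracker Green Microtubule Cytoskeleton Dye, MitoTracker Red and Annexin V Alexa Fluor 680. They were imaged on a CQ1 microscope at 37°C and 5% CO2 after compound addition. Using CellPathfinder machine-learning gating, cells were split into Hoechst high-intensity objects or normal cells, normal cells into healthy, pyknosed or fragmented nuclei, and pyknosed cells into mitotic or apoptotic; tubulin, mitochondrial-mass and membrane-permeability phenotypes are per cents of healthy-nucleus cells.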

[1] = 12 h, 1 µM, compound concentration 1 uM, replicate 1
[2] = 12 h, 1 µM, compound concentration 1 uM, replicate 2
[3] = 12 h, 10 µM, compound concentration 10 uM, replicate 1
[4] = 12 h, 10 µM, compound concentration 10 uM, replicate 2
[5] = 24 h, 1 µM, compound concentration 1 uM, replicate 1
[6] = 24 h, 1 µM, compound concentration 1 uM, replicate 2
[7] = 24 h, 10 µM, compound concentration 10 uM, replicate 1
[8] = 24 h, 10 µM, compound concentration 10 uM, replicate 2
[9] = 48 h, 1 µM, compound concentration 1 uM, replicate 1
[10] = 48 h, 1 µM, compound concentration 1 uM, replicate 2
[11] = 48 h, 10 µM, compound concentration 10 uM, replicate 1
[12] = 48 h, 10 µM, compound concentration 10 uM, replicate 2

## CN(C)c1ccnc2sc3c(=O)n(N4CCCCCC4)cnc3c12
[1]
  Population Apoptotic (%): 42%
  Population Fragmented Nuclei (%): 17%
  Population Healthy Nuclei (%): 64%
  Population Hoechst High Intensity Objects (%): 3%
  Population Membrane Permeable-Phenotype (%): 1%
  Population Mitochondria Different-Phenotype (%): 3%
  Population Mitotic Cells (%): 57%
  Population Normal (%): 96%
  Population Pyknosed Nuclei (%): 18%
  Population Tubulin-Different-Phenotype (%): 29%
  Total Cell Count: 144
[2]
  Population Apoptotic (%): 30%
  Population Fragmented Nuclei (%): 28%
  Population Healthy Nuclei (%): 51%
  Population Hoechst High Intensity Objects (%): 6%
  Population Membrane Permeable-Phenotype (%): 10%
  Population Mitotic Cells (%): 70%
  Population Normal (%): 93%
  Population Pyknosed Nuclei (%): 19%
  Population Tubulin-Different-Phenotype (%): 44%
  Total Cell Count: 162
[3]
  Population Apoptotic (%): 44%
  Population Fragmented Nuclei (%): 14%
  Population Healthy Nuclei (%): 58%
  Population Hoechst High Intensity Objects (%): 5%
  Population Membrane Permeable-Phenotype (%): 1%
  Population Mitochondria Different-Phenotype (%): 14%
  Population Mitotic Cells (%): 55%
  Population Normal (%): 94%
  Population Pyknosed Nuclei (%): 27%
  Population Tubulin-Different-Phenotype (%): 75%
  Total Cell Count: 141
[4]
  Population Apoptotic (%): 49%
  Population Fragmented Nuclei (%): 31%
  Population Healthy Nuclei (%): 30%
  Population Hoechst High Intensity Objects (%): 7%
  Population Membrane Permeable-Phenotype (%): 12%
  Population Mitotic Cells (%): 50%
  Population Normal (%): 92%
  Population Pyknosed Nuclei (%): 38%
  Total Cell Count: 145
[5]
  Population Apoptotic (%): 48%
  Population Fragmented Nuclei (%): 11%
  Population Healthy Nuclei (%): 67%
  Population Hoechst High Intensity Objects (%): 3%
  Population Membrane Permeable-Phenotype (%): 0%
  Population Mitochondria Different-Phenotype (%): 3%
  Population Mitotic Cells (%): 51%
  Population Normal (%): 96%
  Population Pyknosed Nuclei (%): 21%
  Population Tubulin-Different-Phenotype (%): 27%
  Total Cell Count: 143
[6]
  Population Apoptotic (%): 50%
  Population Fragmented Nuclei (%): 24%
  Population Healthy Nuclei (%): 55%
  Population Hoechst High Intensity Objects (%): 2%
  Population Membrane Permeable-Phenotype (%): 10%
  Population Mitochondria Different-Phenotype (%): 2%
  Population Mitotic Cells (%): 50%
  Population Normal (%): 97%
  Population Pyknosed Nuclei (%): 19%
  Population Tubulin-Different-Phenotype (%): 49%
  Total Cell Count: 146
[7]
  Population Apoptotic (%): 57%
  Population Fragmented Nuclei (%): 13%
  Population Healthy Nuclei (%): 58%
  Population Hoechst High Intensity Objects (%): 5%
  Population Membrane Permeable-Phenotype (%): 0%
  Population Mitochondria Different-Phenotype (%): 18%
  Population Mitotic Cells (%): 42%
  Population Normal (%): 94%
  Population Pyknosed Nuclei (%): 28%
  Population Tubulin-Different-Phenotype (%): 63%
  Total Cell Count: 130
[8]
  Population Apoptotic (%): 30%
  Population Fragmented Nuclei (%): 35%
  Population Healthy Nuclei (%): 41%
  Population Hoechst High Intensity Objects (%): 8%
  Population Membrane Permeable-Phenotype (%): 22%
  Population Mitochondria Different-Phenotype (%): 24%
  Population Mitotic Cells (%): 69%
  Population Normal (%): 91%
  Population Pyknosed Nuclei (%): 22%
  Population Tubulin-Different-Phenotype (%): 85%
  Total Cell Count: 128
[9]
  Population Apoptotic (%): 64%
  Population Fragmented Nuclei (%): 19%
  Population Healthy Nuclei (%): 70%
  Population Hoechst High Intensity Objects (%): 2%
  Population Membrane Permeable-Phenotype (%): 0%
  Population Mitochondria Different-Phenotype (%): 0%
  Population Mitotic Cells (%): 35%
  Population Normal (%): 97%
  Population Pyknosed Nuclei (%): 10%
  Population Tubulin-Different-Phenotype (%): 30%
  Total Cell Count: 143
[10]
  Population Apoptotic (%): 36%
  Population Fragmented Nuclei (%): 36%
  Population Healthy Nuclei (%): 49%
  Population Hoechst High Intensity Objects (%): 3%
  Population Membrane Permeable-Phenotype (%): 6%
  Population Mitochondria Different-Phenotype (%): 2%
  Population Mitotic Cells (%): 63%
  Population Normal (%): 96%
  Population Pyknosed Nuclei (%): 14%
  Population Tubulin-Different-Phenotype (%): 41%
  Total Cell Count: 157
[11]
  Population Apoptotic (%): 73%
  Population Fragmented Nuclei (%): 22%
  Population Healthy Nuclei (%): 47%
  Population Hoechst High Intensity Objects (%): 8%
  Population Membrane Permeable-Phenotype (%): 0%
  Population Mitochondria Different-Phenotype (%): 25%
  Population Mitotic Cells (%): 26%
  Population Normal (%): 91%
  Population Pyknosed Nuclei (%): 30%
  Population Tubulin-Different-Phenotype (%): 76%
  Total Cell Count: 138
[12]
  Population Apoptotic (%): 50%
  Population Fragmented Nuclei (%): 47%
  Population Healthy Nuclei (%): 42%
  Population Hoechst High Intensity Objects (%): 6%
  Population Membrane Permeable-Phenotype (%): 19%
  Population Mitochondria Different-Phenotype (%): 13%
  Population Mitotic Cells (%): 50%
  Population Normal (%): 93%
  Population Pyknosed Nuclei (%): 9%
  Population Tubulin-Different-Phenotype (%): 86%
  Total Cell Count: 131
